Bioassay records from PubChem.
A selection: hits, their analogues and other compounds. The true share with any hit is near 2.5%.
PAX8 inh HTS: PAX8 transcriptional activity inhibition; hit rate 1.2% among 360,000; RMG-I TPO-luciferase reporter, SteadyGlo, 24 h; inhibition, % at 12.6 µM; AID 652154;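 active means mean replicate inhibition at least 60% with every replicate also reaching 60%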;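 further: luciferase light reporting Pax8 driven TPO promoter activity; plate controls were median of neutral control wells for no effect and mitoxantrone controls for full effect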
Glyco luc inh: blocks N-linked glycosylation in D54 reporter cells | D54 ERlucT glycosylation luciferase reporter, 24 h; percent of 100 nM tunicamycin response | reporter increase, % at 12.5 µM | hit rate 0.23% among 360,000 | AID 588692;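 active means mean luciferase reporter signal, scaled so untreated is 0 and the glycosylation-blocking control 100, at or above a set limit in every replicate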;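 further: luciferase carries N-glycosylation sites so blocking glycosylation raises the light; 0% = median of neutral control wells and 100% = median of 100 nM tunicamycin wells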
MLL AF4-AF9 inh: MLL-AF4/AF9 protein interaction inhibition. inhibition, % at 10 µM. P42568. hit rate 0.47% among 350,000. AlphaScreen, biotin-AF4 peptide binding to FLAG-AF9;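 active means every replicate reaching a set inhibition limit, whatever the replicate mean, cut at about 25% in these data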;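 further: 0% = plate neutral control median and 100% = total signal loss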
Target sequence (P42568 whole entry, looked up): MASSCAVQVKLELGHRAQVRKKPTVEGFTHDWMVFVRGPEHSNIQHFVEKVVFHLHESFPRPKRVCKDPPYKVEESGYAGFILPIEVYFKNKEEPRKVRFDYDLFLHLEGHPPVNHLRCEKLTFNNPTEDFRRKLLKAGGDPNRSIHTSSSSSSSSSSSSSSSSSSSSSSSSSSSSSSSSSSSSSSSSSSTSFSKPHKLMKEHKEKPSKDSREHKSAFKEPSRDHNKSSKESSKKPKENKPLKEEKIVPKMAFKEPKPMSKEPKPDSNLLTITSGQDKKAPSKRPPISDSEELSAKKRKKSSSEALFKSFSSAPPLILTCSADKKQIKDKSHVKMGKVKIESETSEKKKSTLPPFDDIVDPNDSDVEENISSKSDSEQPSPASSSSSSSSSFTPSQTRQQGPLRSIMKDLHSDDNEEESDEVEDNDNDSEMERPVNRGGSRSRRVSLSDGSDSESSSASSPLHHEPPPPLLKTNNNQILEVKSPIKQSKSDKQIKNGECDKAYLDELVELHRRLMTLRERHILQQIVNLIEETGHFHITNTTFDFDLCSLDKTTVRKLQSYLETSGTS
EWS-Fli block: inhibitors of EWS/Fli oncoprotein transcriptional activity; A673 NR0B1-luciferase reporter, viability-normalised; inhibition, % at 12.6 µM; hit rate 0.67% among 350,000;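 active means mean inhibition of at least 50% after viability correction, with every replicate also passing that limit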;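 further: firefly luciferase signal divided by Alamar Blue viability fluorescence both relative to DMSO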
Env fusion inh: blocks HIV Env-driven cell-cell fusion; HeLa-JRFL Env/CEM21 cell fusion, luciferase; inhibition, % at 12.3 µM; hit rate 1.1% among 360,000; AID 651610;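 active means mean replicate inhibition score of at least 50 and every replicate individually at or above 50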;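 further: 0% = plate neutral controls and 100% = maraviroc near 300 nM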
FN deposit inh: fibronectin deposition inhibition | AH1F fibroblasts, Alexa488-fibronectin deposition fluorescence, overnight | inhibition, % at 12.6 µM | hit rate 0.086% among 350,000 | AID 743247;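 active means mean inhibition across replicates of 30% or more, regardless of how many single replicates reach that level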;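 further: positive control wells lacked labelled fibronectin entirely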
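Schedule: 1 h cell adhesion before compound, then overnight fibronectin incubation; test system: AH1F fibroblast monolayer depositing Alexa488-labelled fibronectin into matrix; quantity: 10000 AH1F cells per well; probe or stimulus: fluorescent fibronectin at 24 nM final; signal: fluorescence, ex 485 nm, em 525 nm; evaluation: percent inhibition as loss of matrix-bound fibronectin fluorescence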
The depositor's hits bear a star; [ ] = dose if it differs, or a comment.

Screening COc1ccccc1-c1ccc2c(c1)C(C)(Cc1ccc(Cl)cc1)C(=O)N2 (stereo not given) returned PAX8 inh HTS -13, Glyco luc inh -1, MLL AF4-AF9 inh 2, EWS-Fli block -28, Env fusion inh 12 and FN deposit inh 5.
Screening Nc1cc(C(=O)OCC(=O)N2CCCC2=O)ccc1Cl returned PAX8 inh HTS -5, Glyco luc inh 2, MLL AF4-AF9 inh 11, EWS-Fli block -3, Env fusion inh 66* and FN deposit inh 0.
Screening CN(C)CC(=O)N1CCCCN2[C@H](C1)[C@H](c1ccc(/C=C/c3ccccc3)cc1)[C@@H]2CO returned PAX8 inh HTS 60, MLL AF4-AF9 inh -5 and EWS-Fli block -13.
Screening CN(C)CCCNC(=O)C[C@H]1CC[C@H]2[C@@H](COc3ccc(NC(=O)NC4CCCC4)cc3C(=O)N2C)O1 returned PAX8 inh HTS -5, MLL AF4-AF9 inh -1, EWS-Fli block -2, Env fusion inh 7[16.7 µM] and FN deposit inh -5.
For CNC[C@H](CC1CCCCC1)NC[C@H](CO)NCC1(c2ccccc2)CC1 the results were PAX8 inh HTS 13, Glyco luc inh -5, MLL AF4-AF9 inh 5, EWS-Fli block 9, Env fusion inh 46 and FN deposit inh 5.
For COC(=O)C1=CN(c2ccc3c(c2)OCO3)C(N)=C(C#N)C1c1ccc(-c2ccccc2)cc1 (stereo not given) the results were PAX8 inh HTS 43, EWS-Fli block 67*, Env fusion inh -138 and FN deposit inh 2.
`COc1ccc(-c2cc(=O)c3cc(OC)ccc3o2)cc1` gave Glyco luc inh -19, MLL AF4-AF9 inh -1 and EWS-Fli block 52*.
For COc1ccc(/C=N/NC(=O)c2cccnc2)cc1CN1CCN(c2ccc(F)cc2)CC1 the results were PAX8 inh HTS 23, Glyco luc inh 3, MLL AF4-AF9 inh 5, EWS-Fli block 8, Env fusion inh 15 and FN deposit inh -14.
For CC(C)c1cn(CC[C@H]2CC[C@@H](NS(=O)(=O)c3ccccc3)[C@@H](CO)O2)nn1 the results were PAX8 inh HTS -7, MLL AF4-AF9 inh -2, EWS-Fli block 8 and Env fusion inh -17[16.7 µM].
Screening CC(/C=N\NC(=O)Cn1c(C)nc2ccccc21)=C\c1ccccc1 returned PAX8 inh HTS 10, Glyco luc inh 2, Env fusion inh 86* and FN deposit inh 0.
For CC(=O)N(C)C[C@@H]1Oc2cc(C#Cc3ccccn3)ccc2S(=O)(=O)N([C@H](C)CO)C[C@@H]1C the results were MLL AF4-AF9 inh -1, EWS-Fli block -9 and Env fusion inh 1[16.7 µM].
Screening CNC1=C(N(C(C)=O)c2ccc(Br)cc2)C(=O)c2ccccc2C1=O returned PAX8 inh HTS 105*, Glyco luc inh -23 and FN deposit inh 19.
For CCOC(=O)/C=C(\C)Sc1cc(O)c2ccccc2c1O the results were PAX8 inh HTS 35, Glyco luc inh 5, MLL AF4-AF9 inh 19, EWS-Fli block 36, Env fusion inh 11 and FN deposit inh 8.
CN1C(=O)c2cc(NC(=O)C3CCCC3)ccc2OC[C@H]2O[C@H](CC(=O)O)CC[C@H]21 was read as PAX8 inh HTS 1, MLL AF4-AF9 inh -2, EWS-Fli block 2 and FN deposit inh -10.
O=C(C[C@H]1CC[C@H]2[C@@H](COC[C@@H](O)CN2S(=O)(=O)c2cccc(F)c2)O1)Nc1ccc(-c2ccccc2)cc1 was read as PAX8 inh HTS -23, MLL AF4-AF9 inh 0, EWS-Fli block -50 and FN deposit inh 1.
COc1cc(OC)c2c(-c3cccc(-c4ccc(OC)c(F)c4)c3)cc(=O)oc2c1 was read as PAX8 inh HTS 89*, Glyco luc inh 6, MLL AF4-AF9 inh 1, EWS-Fli block 39, Env fusion inh -82 and FN deposit inh -31.
`C[C@H]1CCCCO[C@@H](CN(C)C(=O)Nc2ccc(C(F)(F)F)cc2)[C@@H](C)CN([C@@H](C)CO)C(=O)c2cc(NS(=O)(=O)c3ccc(F)cc3)ccc2O1` gave PAX8 inh HTS -21, MLL AF4-AF9 inh -4, EWS-Fli block -7, Env fusion inh 61*[16.7 µM] and FN deposit inh 0.
For COc1ccccc1-c1ccc2c(c1)C(C)(Cc1ccc(F)c(Cl)c1)C(=O)N2 (stereo not given) the results were PAX8 inh HTS 25, Glyco luc inh -8, MLL AF4-AF9 inh -7, EWS-Fli block 4, Env fusion inh 96* and FN deposit inh 7.
